Screening results deposited in PubChem by several laboratories.
FXIa mix inh – FXIa protease inhibitors in compound pools, primary screen, biochemical, 10-compound mixtures. purified FXIa, fluorogenic substrate, pooled mixtures. inhibition, % at 5 µM. 0.19% of 62,000 active. AID 680, 2007;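 also: each value is inhibition by a whole ten-compound pool holding the compound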
FXIIa inh mix – human factor XIIa inhibitors, primary screen, biochemical, pooled compound mixtures, fluorogenic substrate. Coagulation factor XII (Homo sapiens), P00748. purified FXIIa. inhibition, % at 5 µM. 0.2% of 62,000 active
AP ELISA ortho – alternative complement pathway inhibitors, primary screen, biochemical, ELISA, human serum, orthogonally pooled compounds. LPS-coated ELISA, C3 deposition; tested in compound mixtures. inhibition, % at 5 µM. 0.08% of 62,000 active;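 active = inhibition above 30% in each of the two pooled mixtures holding the compound, so the lower value exceeds 30%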
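Assay system: Human serum alternative complement pathway, C3 deposition on LPS-coated wells | Incubation: 1 h serum-compound exposure at 37 °C | Doses: 5 µM per compound in ten-compound mixtures | Read-out: Percent inhibition | Technique: ELISA with HRP anti-human C3 antibody, TMB substrate, absorbance 450 nm | Replication: Two pool placements per compound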
BAP1 block – inhibitors of BAP1 deubiquitinase, primary screen, biochemical, Ub-AMC fluorescence, kinetic. recombinant BAP1, Ub-AMC hydrolysis fluorescence kinetic; active compounds read low. AID 436, 2006. calls only at 20 µM. Ubiquitin carboxyl-terminal hydrolase BAP1 (Homo sapiens), Q92560. 0.48% of 72,000 active;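 active = activity remaining at or below 50% of control, provided the compound also passes the data quality filters; inactive = the rest, including low values that fail the filters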
Target sequence (Q92560 whole entry, looked up): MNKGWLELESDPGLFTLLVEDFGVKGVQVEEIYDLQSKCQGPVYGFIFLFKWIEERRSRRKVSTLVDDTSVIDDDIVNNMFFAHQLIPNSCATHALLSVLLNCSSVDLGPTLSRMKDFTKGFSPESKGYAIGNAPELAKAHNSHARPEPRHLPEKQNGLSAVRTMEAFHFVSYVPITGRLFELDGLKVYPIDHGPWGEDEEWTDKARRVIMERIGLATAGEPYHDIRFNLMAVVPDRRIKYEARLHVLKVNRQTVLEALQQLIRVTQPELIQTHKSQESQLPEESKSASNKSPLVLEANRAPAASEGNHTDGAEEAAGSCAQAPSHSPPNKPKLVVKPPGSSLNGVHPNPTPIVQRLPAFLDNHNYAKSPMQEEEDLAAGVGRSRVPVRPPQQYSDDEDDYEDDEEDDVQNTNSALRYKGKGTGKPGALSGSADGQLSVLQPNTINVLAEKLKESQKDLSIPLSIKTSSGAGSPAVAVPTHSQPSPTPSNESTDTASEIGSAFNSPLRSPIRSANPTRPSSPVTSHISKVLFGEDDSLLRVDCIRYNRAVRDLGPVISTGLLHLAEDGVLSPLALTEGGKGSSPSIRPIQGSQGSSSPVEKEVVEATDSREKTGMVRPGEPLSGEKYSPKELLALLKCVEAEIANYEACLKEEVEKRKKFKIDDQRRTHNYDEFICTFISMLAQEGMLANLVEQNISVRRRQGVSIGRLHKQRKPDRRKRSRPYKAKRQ
HePTP inhibitor – inhibitors of human HePTP phosphatase, primary screen, biochemical, absorbance, leukemia target; Tyrosine-protein phosphatase non-receptor type 7 (Homo sapiens), P35236; recombinant HePTP phosphatase activity, OD absorbance; inhibition, % at 20 µM; 0.64% of 110,000 active; in the data active = inhibition above about 50%
BAP1 inh conf – BAP1 deubiquitinase inhibitors, hit retest, confirmation, orthogonal assay, biochemical, Ub-ethyl ester substrate, HPLC readout; % of control activity, % at 20 µM; shares compounds with BAP1 block; purified BAP1, Ub-ethyl ester hydrolysis; active compounds read low; 8% of 310 active;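 active = percent of control activity at or below 60%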
Numbers stand for hits. Hits are enriched below; roughly 1% of the tested compounds scored in any of these assays. Rule as the data show it, unless noted: active = inhibition above about 20% (passing the limit was not always enough); inactive = the rest.

Results for CCOC(=O)c1c(C)nc2ccc(Cl)cn12 ?
HePTP inhibitor: inactive

What do the screens show for `CC(C)OC(=O)C(C)Sc1n[nH]c(=O)[nH]c1=O` (stereo unspecified)?
HePTP inhibitor: inactive

How did Cc1cc(C)n(-c2ccc(C(=O)OCC(=O)c3ccc(Br)s3)cc2)n1 do in these assays?
FXIa mix inh: inactive; FXIIa inh mix: inactive; AP ELISA ortho: inactive; BAP1 block: active; HePTP inhibitor: inactive; BAP1 inh conf: inactive

Results for COc1cc(/C=C2\NC(=S)NC2=O)ccc1OCc1c(C)no[n+]1[O-] ?
HePTP inhibitor: inactive

How did COc1ccc(C2CC(=O)N3CN(c4ccc(C)c(Cl)c4)CSC3=C2C#N)cc1OC (stereo unspecified) do in these assays?
FXIa mix inh: inactive; FXIIa inh mix: inactive; AP ELISA ortho: inactive; BAP1 block: active; HePTP inhibitor: inactive; BAP1 inh conf: inconclusive

What do the screens show for `O=C(c1ccc(S(=O)(=O)c2ccc(Cl)cc2)cc1)c1ccc(S(=O)(=O)c2ccc(Cl)cc2)cc1`?
HePTP inhibitor: inactive

How did CC(=O)Nc1nc(COc2ccccc2)cs1 do in these assays?
FXIa mix inh: inactive; FXIIa inh mix: inactive; AP ELISA ortho: inactive; BAP1 block: inactive; HePTP inhibitor: inactive

How did CCc1ccc2[nH]c(=O)c(CN(Cc3ccc4c(c3)OCO4)Cc3nnnn3C3CCCC3)cc2c1 do in these assays?
FXIa mix inh: inactive; FXIIa inh mix: inactive; AP ELISA ortho: inactive; HePTP inhibitor: inactive

What do the screens show for `CCC1=NN2C(=N)/C(=C/c3ccc(-c4ccc([N+](=O)[O-])cc4OC)o3)C(=O)N=C2S1`?
HePTP inhibitor: inactive

Results for O=C(Nc1cccc(Cl)c1Cl)c1ccc([N+](=O)[O-])cc1 ?
HePTP inhibitor: inactive

What do the screens show for `COc1ccc(N(CC(=O)Nc2ccccc2F)S(=O)(=O)c2ccccc2[N+](=O)[O-])c(OC)c1`?
HePTP inhibitor: inactive

What do the screens show for `COC(=O)C1=C(C)NC2=C(C(=O)CC(c3cccs3)C2)C1c1ccc(C)s1` (stereo unspecified)?
HePTP inhibitor: inactive

Results for COc1cccc(-c2csc(N3CCN(S(=O)(=O)c4ccc(F)cc4)CC3)n2)c1 ?
FXIa mix inh: inactive; FXIIa inh mix: inactive; AP ELISA ortho: inactive; BAP1 block: active; HePTP inhibitor: inactive; BAP1 inh conf: inactive

What do the screens show for `COc1ccccc1N1C(=O)NC(=O)C(=Cc2cc(OC)c(O)c([N+](=O)[O-])c2)C1=O`?
HePTP inhibitor: inactive

What do the screens show for `CCCCOc1ccccc1NC(=O)Cn1c(-c2nonc2N)nc2ccccc21`?
FXIa mix inh: inactive; FXIIa inh mix: inactive; AP ELISA ortho: inactive; BAP1 block: active; HePTP inhibitor: inactive; BAP1 inh conf: inactive

Results for Cc1ccc(N2NC(=O)/C(=C\c3ccco3)C2=O)cc1C ?
HePTP inhibitor: inactive

How did CCC(c1nnnn1C1CCCC1)N(Cc1cccs1)Cc1cc2cc(C)ccc2[nH]c1=O (stereo unspecified) do in these assays?
FXIa mix inh: inactive; FXIIa inh mix: inactive; AP ELISA ortho: inactive; BAP1 block: active; HePTP inhibitor: inactive; BAP1 inh conf: inactive

What do the screens show for `COc1ccc(Cn2nnnc2C(C(C)C)N(Cc2ccco2)Cc2cccs2)cc1` (stereo unspecified)?
FXIa mix inh: inactive; FXIIa inh mix: inactive; AP ELISA ortho: inactive; BAP1 block: active; HePTP inhibitor: inactive; BAP1 inh conf: inactive

How did O=C(CSc1nnc(COc2ccccc2)o1)N1CCN(c2ccccc2)CC1 do in these assays?
BAP1 block: inactive

What do the screens show for `Cc1ccc(-n2nnnc2SCC(=O)Nc2cccc(NC(=O)c3ccco3)c2)cc1C`?
FXIa mix inh: inactive; FXIIa inh mix: inactive; AP ELISA ortho: inactive; BAP1 block: active; HePTP inhibitor: inactive; BAP1 inh conf: inactive

Results for CCCCNC(=O)c1cc2c(-c3ccc(Cl)cc3)nn(C)c2s1 ?
FXIa mix inh: inactive; FXIIa inh mix: inactive; AP ELISA ortho: inactive; BAP1 block: active; HePTP inhibitor: inactive; BAP1 inh conf: inactive

What do the screens show for `Cc1sc2nc(CN3CCOCC3)nc(N3CCC(C(N)=O)CC3)c2c1C`?
FXIa mix inh: inactive; FXIIa inh mix: inactive; AP ELISA ortho: inactive; BAP1 block: inactive; HePTP inhibitor: inactive; BAP1 inh conf: inactive

Results for CCOC(=O)C1CCCN(c2ccc(NC(=O)c3snc4c(=O)[nH]cnc34)cc2)C1 (stereo unspecified) ?
FXIa mix inh: inactive; FXIIa inh mix: inactive; AP ELISA ortho: inactive; BAP1 block: active; HePTP inhibitor: inactive; BAP1 inh conf: inactive

How did CC1(C)Nc2ccccc2-c2c1sn(-c1cccc(Cl)c1)c2=S do in these assays?
HePTP inhibitor: inactive

Results for Cc1nc(NNC(=O)c2ccc(Cl)cc2)cc(-c2ccccc2)n1 ?
HePTP inhibitor: inactive

How did CCc1nc(N2CCCC(C)C2)c2oc3ccccc3c2n1 (stereo unspecified) do in these assays?
FXIa mix inh: inactive; FXIIa inh mix: inactive; AP ELISA ortho: inactive; BAP1 block: active; HePTP inhibitor: inactive; BAP1 inh conf: inactive

What do the screens show for `Cc1ccccc1N1C(=O)/C(=C\c2cccs2)SC1=S`?
HePTP inhibitor: inactive

Results for COC(=O)CSc1nc2ccc(NC(=O)CSc3nnnn3Cc3ccccc3)cc2s1 ?
FXIa mix inh: inactive; FXIIa inh mix: inactive; AP ELISA ortho: inactive; BAP1 block: active; HePTP inhibitor: inactive; BAP1 inh conf: inactive

What do the screens show for `Cc1sc(NC(=O)CSc2nnc(-c3ccccc3)o2)c(C#N)c1C`?
FXIa mix inh: inactive; FXIIa inh mix: inactive; AP ELISA ortho: inactive; BAP1 block: active; HePTP inhibitor: inactive; BAP1 inh conf: 37.2

Results for Cc1cc(C)cc(OCc2nnc(SCC(=O)N3CCN(c4ccccc4)CC3)o2)c1 ?
FXIa mix inh: inactive; FXIIa inh mix: inactive; AP ELISA ortho: inactive; BAP1 block: active; HePTP inhibitor: inactive; BAP1 inh conf: inactive

How did Cc1oc2c(CN3CC4(C)CC3CC(C)(C)C4)c(O)ccc2c(=O)c1-c1nc2ccccc2s1 (stereo unspecified) do in these assays?
HePTP inhibitor: inactive

Results for Cc1ccc(-c2nc3cccnc3o2)cc1NC(=O)COc1ccc(Cl)cc1C ?
FXIa mix inh: inactive; FXIIa inh mix: inactive; AP ELISA ortho: inactive; BAP1 block: active; HePTP inhibitor: inactive; BAP1 inh conf: inactive

How did O=C(CSc1nnc(-c2c[nH]c3ccccc23)o1)N1c2ccccc2CCc2ccccc21 do in these assays?
FXIa mix inh: inactive; FXIIa inh mix: inactive; AP ELISA ortho: inactive; BAP1 block: active; HePTP inhibitor: inactive; BAP1 inh conf: inactive

Results for Cc1nnc(C)n1N1C(=O)c2cccc3cccc(c23)C1=O ?
FXIa mix inh: inactive; FXIIa inh mix: inactive; AP ELISA ortho: inactive; HePTP inhibitor: inactive
